Test [1] is described as follows: growth inhibition of fluconazole-resistant C. albicans, confirmation, dry powder retest, set 3 (AID 493080). The following applies: C. albicans CaCi-2 + fluconazole, Alamar Blue growth, 48 h. Summed up:
(§1)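 Control set: geldanamycin as positive control; test system: fluconazole-resistant C. albicans CaCi-2; input: inoculum A600 0.00015; signal: Alamar Blue fluorescence, Ex 544 nm, Em 590 nm; schedule: compound 48 h at 37 °C, dye 2 h at room temperature; dosing: pin-transferred compounds; buffer or medium: RPMI medium, MOPS-buffered; also added: fluconazole co-treatment at 8 µg/mL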

Test [2] concerns C. albicans CaCi-2 + fluconazole, Alamar Blue growth, 48 h. Described as above. Summed up:
as §1

Several values for one entry are separate records, joined by “and”; a condition that tells them apart may be missing. Equal values may be shown once. Activity calls are given as the source filed them.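 How the source made its calls: active means growth inhibition with fitted AC50 no more than ten times the top valid dose; inconclusive means flat fit at 30 to 70% inhibition, or bad fit; inactive means the rest, including rises in signal.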 Where only a bound is given, the exact number is not on record here.

For `O=C(C1CCCCC1)N1CCN(c2ccccn2)CC1`, the activity change, negative = inhibition in test [1] (at 12 µM (top of the series)) was -20.7% (inactive).

With `CNC(=O)Cn1nc(-c2ccccc2)c2ccccc21`, the activity change, negative = inhibition in test [1] (at 12 µM (top of the series)) was 10.1% (inactive).

By AC50 is commonly meant the midpoint of the concentration-response curve, whichever way the signal moves. Regarding `CCN(CC)C(=O)Cn1c2ccccc2c2nc3n(c(=O)c21)CCS3`, the AC50 in test [2] is 1670 nM and 1820 nM.

Regarding `O=C(Cn1c2ccccc2c2nc3n(c(=O)c21)CCS3)N1CCCCC1`, the AC50 in test [2] was 2080 nM.

In the case of `O=C(Cn1c2ccccc2c2nc3n(c(=O)c21)CCCS3)c1ccc(F)cc1`, the activity change, negative = inhibition in test [1] (at 12 µM (top of the series)) was 3.71% (inactive).

As to `c1ccc(-c2n[nH]c3ccccc23)cc1`, in test [1] (at 12 µM (top of the series)), the activity change, negative = inhibition is 24.5% (inactive).

Turning to `O=c1c2[nH]c3ccccc3c2nc2n1CCS2`, in test [2], the AC50 was 8160 nM.

Consider `COC(=O)Cn1nc(-c2ccccc2)c2cc(Cl)ccc21`, for which, in test [2], the AC50 was 8100 nM.

Turning to `O=C(Cn1nc(-c2ccccc2)c2cc(Cl)ccc21)N1CCOCC1`, the activity change, negative = inhibition in test [1] (at 12 µM (top of the series)) was -1.59% (inactive).

Consider `O=C(c1cccc(Cl)c1)N1CCN(c2ccccn2)CC1`, for which the activity change, negative = inhibition in test [1] (at 12 µM (top of the series)) was 8.07% (inactive).

In the case of `CCOC(=O)c1c2ccccc2nn1Cc1ccc(Cl)cc1`, the activity change, negative = inhibition in test [1] (at 12 µM (top of the series)) was 17.8% (inactive).

For the molecule `O=c1c2[nH]c3ccc(F)cc3c2nc2n1CCS2`, the AC50 in test [2] is 2960 nM.

As to `COC(=O)Cn1nc(C)c2ccccc21`, the activity change, negative = inhibition in test [1] (at 12 µM (top of the series)) was -1.03% (inactive).

For `O=C(O)Cn1nc(-c2ccccc2)c2ccccc21`, in test [1] (at 12 µM (top of the series)), the activity change, negative = inhibition is -8.71% (inactive).

On to `O=C(c1ccccc1Cl)N1CCN(c2ccccn2)CC1`, for which the activity change, negative = inhibition in test [1] (at 12 µM (top of the series)) was 8.16% (inactive).

As to `COCCC(=O)N1CCN(c2ccccn2)CC1`, the activity change, negative = inhibition in test [1] (at 12 µM (top of the series)) is -0.956% (inactive).

As for `CC(C)C(=O)N1CCN(c2ccccn2)CC1`, the activity change, negative = inhibition in test [1] (at 12 µM (top of the series)) is 6.09% (inactive).

With `CCCNC(=O)Cn1nc(-c2ccccc2)c2cc(Cl)ccc21`, in test [1] (at 12 µM (top of the series)), the activity change, negative = inhibition is 27.1% (inactive).

Take `CCN(CC)C(=O)Cn1c2ccc(F)cc2c2nc3n(c(=O)c21)CCS3`: the AC50 in test [2] was 685 nM.

In the case of `O=C(Cn1c2ccccc2c2nc3n(c(=O)c21)CCS3)NCCc1ccc(Cl)cc1`, in test [1] (at 12 µM (top of the series)), the activity change, negative = inhibition is -0.805% (inactive).

Turning to `N#Cc1ccc(C(=O)N2CCN(c3ccccn3)CC2)cc1`, the activity change, negative = inhibition in test [1] (at 12 µM (top of the series)) is -16.1% (inactive).

As for `O=C(Cn1c2ccc(F)cc2c2nc3n(c(=O)c21)CCS3)N1CCCC1`, in test [2], the AC50 is 532 nM.

Turning to `O=C(c1ccc(Cl)cc1)N1CCN(c2cccc(C(F)(F)F)n2)CC1`, the activity change, negative = inhibition in test [1] (at 12 µM (top of the series)) is -1.86% (inactive).

In the case of `CCOC(=O)c1nn(Cc2ccc(Cl)cc2)c2ccccc12`, the activity change, negative = inhibition in test [1] (at 12 µM (top of the series)) was 4.97% (inactive).

Consider `CCCNC(=O)Cn1nc(-c2ccccc2)c2ccccc21`, for which, in test [1] (at 12 µM (top of the series)), the activity change, negative = inhibition was 26.9% (inactive).

In the case of `CCCCC(=O)N1CCN(c2ccccn2)CC1`, the activity change, negative = inhibition in test [1] (at 12 µM (top of the series)) is -2.66% (inactive).

On to `CC1CCN(C(=O)Cn2c3ccccc3c3nc4n(c(=O)c32)CCS4)CC1`, for which the concentration at half-maximal activity (AC50) in test [2] is 2200 nM.

Consider `N#Cc1cccc(N2CCN(C(=O)c3ccc(Cl)cc3)CC2)n1`, for which the activity change, negative = inhibition in test [1] (at 12 µM (top of the series)) was 0.43% (inactive).

Consider `O=C(Cn1nc(-c2ccccc2)c2ccccc21)N1CCc2ccccc2C1`, for which the activity change, negative = inhibition in test [1] (at 12 µM (top of the series)) is 3.01% (inactive).

With `O=C(Cn1c2ccc(F)cc2c2nc3n(c(=O)c21)CCS3)N1CCCCCC1`, in test [2], the concentration at half-maximal activity (AC50) is 1360 nM.

`COc1ccnc(N2CCN(C(=O)c3ccc(Cl)cc3)CC2)c1`: the AC50 in test [2] was > 12000 nM (inactive).

Regarding `O=C(Cn1c2ccc(F)cc2c2nc3n(c(=O)c21)CCS3)N1CCCCC1`, the AC50 in test [2] is 384 nM.

Consider `O=C(O)c1nn(Cc2ccc(Cl)cc2)c2ccccc12`, for which the activity change, negative = inhibition in test [1] (at 12 µM (top of the series)) is -7.95% (inactive).

For the molecule `COC(=O)Cn1nc(-c2ccc(C)cc2)c2ccccc21`, the AC50 in test [2] is 8980 nM.

With `Cc1cccc(N2CCN(C(=O)c3ccc(Cl)cc3)CC2)n1`, in test [1] (at 12 µM (top of the series)), the activity change, negative = inhibition is -17.4% (inactive).

With `COC(=O)Cn1c(-c2ccccc2)nc2ccccc21`, in test [1] (at 12 µM (top of the series)), the activity change, negative = inhibition was -5.95% (inactive).

With `CC1CCN(C(=O)Cn2c3ccc(F)cc3c3nc4n(c(=O)c32)CCCS4)CC1`, the concentration at half-maximal activity (AC50) in test [2] was 2090 nM.

Consider `O=C(c1ccc(Cl)cc1)N1CCN(c2ccc(C(F)(F)F)cn2)CC1`, for which, in test [2], the AC50 was > 12000 nM (inactive).

Turning to `O=C(c1ccc(Cl)cc1)N1CCN(c2nc3ccccc3s2)CC1`, the AC50 in test [2] is 4120 nM.

As for `O=C(Cn1nc(C(=O)N2CCCCC2)c2ccccc21)N1CCOCC1`, the activity change, negative = inhibition in test [1] (at 12 µM (top of the series)) is -6.13% (inactive).

For `CC1CCN(C(=O)Cn2c3ccccc3c3nc4n(c(=O)c32)CCCS4)CC1`, the AC50 in test [2] was 11000 nM.

Turning to `COC(=O)Cn1nc(-c2ccccc2)c2ccccc21`, in test [2], the AC50 is 2110 nM.

Take `O=C(c1ccc(Cl)cc1)N1CCN(c2nc3ccccc3o2)CC1`: the AC50 in test [2] is 12100 nM.

Take `O=C(c1ccc(F)cc1)N1CCN(c2ccccn2)CC1`: the AC50 in test [2] was > 12000 nM (inactive).

As to `O=C(Cn1nc(-c2ccccc2)c2ccccc21)NCc1ccc(Cl)cc1`, the activity change, negative = inhibition in test [1] (at 12 µM (top of the series)) is -6.29% (inactive).

Take `COc1ccc2c(c1)c1nc3n(c(=O)c1n2CC(=O)N1CCC(C)CC1)CCS3`: the activity change, negative = inhibition in test [1] (at 1.2 µM (top of the series)) was 15.5% (inactive).

In the case of `COc1ccc2c(c1)c1nc3n(c(=O)c1n2CC(=O)N1CCC(Cc2ccccc2)CC1)CCS3`, in test [1] (at 12 µM (top of the series)), the activity change, negative = inhibition was -1.27% (inactive).

Consider `O=C(Cn1c2ccccc2c2nc3n(c(=O)c21)CCS3)N1CCCC1`, for which the AC50 in test [2] is 837 nM and 2700 nM.

Take `N#Cc1cccnc1N1CCN(C(=O)c2ccc(Cl)cc2)CC1`: the activity change, negative = inhibition in test [1] (at 12 µM (top of the series)) was -11.5% (inactive).

`O=C(Cn1c2ccccc2c2nc3n(c(=O)c21)CCS3)N1CCOCC1`: the AC50 in test [2] was 2660 nM.

The record behind these values is PubChem BioAssay AID493080 (Broad Institute, 2011).
